Experimental data published in ChEMBL document CHEMBL2429834, “Potent histone deacetylase inhibitors derived from 4-(aminomethyl)-N-hydroxybenzamide with high selectivity for the HDAC6 isoform” (J Med Chem, 2013).
Converted amounts (≈) assume the structure as drawn.

Legend:
[1] = Selectivity ratio of IC50 for HDAC1/2 in human HeLa cell nuclear extract to IC50 for N-terminal GST-tagged recombinant HDAC6 (unknown origin); type: cell-based
Procedure, shortened: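 HDAC6 leg: 1 nM GST-HDAC6 with 8 μM Ac-Arg-Gly-Lys(Ac)-AMC. Nuclear-extract leg: 30 μg/mL HeLa nuclear extract (mainly HDAC1/2) with 20 μM of the same substrate in 50 mM Tris-Cl, 137 mM NaCl, 2.7 mM KCl, 1 mM MgCl2, pH 8.0.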

[2] = molecular target: T1, Protein deacetylase HDAC6 (Homo sapiens, UniProt Q9UBN7); experiment: Inhibition of N-terminal GST-tagged recombinant HDAC6 (unknown origin) assessed as deacetylation of Ac-Arg-Gly-Lys (Ac) after 1 hr by fluorescence plate reader analysis in presence of trypsin
T1 sequence (Q9UBN7 whole entry): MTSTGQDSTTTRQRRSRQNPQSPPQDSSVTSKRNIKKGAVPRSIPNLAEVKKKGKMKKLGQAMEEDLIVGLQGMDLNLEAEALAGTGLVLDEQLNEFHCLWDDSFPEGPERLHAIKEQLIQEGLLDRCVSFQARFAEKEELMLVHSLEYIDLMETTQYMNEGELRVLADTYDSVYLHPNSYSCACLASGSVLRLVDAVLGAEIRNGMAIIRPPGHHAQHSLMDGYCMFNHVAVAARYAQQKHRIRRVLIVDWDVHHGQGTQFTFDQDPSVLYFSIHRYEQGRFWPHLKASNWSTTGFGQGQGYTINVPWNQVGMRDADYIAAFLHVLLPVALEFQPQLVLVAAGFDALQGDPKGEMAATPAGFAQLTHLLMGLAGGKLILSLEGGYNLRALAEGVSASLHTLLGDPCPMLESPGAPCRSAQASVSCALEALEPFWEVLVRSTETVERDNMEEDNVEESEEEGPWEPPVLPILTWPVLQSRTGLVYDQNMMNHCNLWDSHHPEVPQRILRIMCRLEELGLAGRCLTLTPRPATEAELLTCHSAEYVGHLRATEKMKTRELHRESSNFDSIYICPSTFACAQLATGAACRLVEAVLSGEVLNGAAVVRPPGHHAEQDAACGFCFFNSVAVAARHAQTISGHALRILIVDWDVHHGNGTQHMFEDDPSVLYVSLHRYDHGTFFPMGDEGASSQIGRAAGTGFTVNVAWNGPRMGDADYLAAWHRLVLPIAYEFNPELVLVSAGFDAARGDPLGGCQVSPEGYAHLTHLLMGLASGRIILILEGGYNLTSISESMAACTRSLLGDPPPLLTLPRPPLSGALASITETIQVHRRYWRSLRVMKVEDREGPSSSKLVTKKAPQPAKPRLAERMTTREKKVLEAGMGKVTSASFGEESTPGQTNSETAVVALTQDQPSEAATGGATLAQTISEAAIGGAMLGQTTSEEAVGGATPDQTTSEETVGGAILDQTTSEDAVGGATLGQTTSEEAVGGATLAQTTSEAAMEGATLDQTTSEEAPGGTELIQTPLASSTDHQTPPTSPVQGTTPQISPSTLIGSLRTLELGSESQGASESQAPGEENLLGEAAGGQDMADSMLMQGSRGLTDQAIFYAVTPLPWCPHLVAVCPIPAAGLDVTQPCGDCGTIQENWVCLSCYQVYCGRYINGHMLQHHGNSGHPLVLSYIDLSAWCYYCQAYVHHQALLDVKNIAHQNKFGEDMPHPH

[3] = organism: Homo sapiens; experiment: Selectivity ratio of IC50 for full length C-terminal His6x-tagged recombinant human HDAC8 to IC50 for N-terminal GST-tagged recombinant HDAC6 (unknown origin)
[4] = Kinetic solubility of the compound in potassium phosphate buffer at pH 6.8 by turbidometric analysis; type: physicochemical; conditions: read-out: Kinetic_solubility
[5] = molecular target: T1, Protein deacetylase HDAC6; experiment: Inhibition of HDAC6 in human HeLa cells using acetyl tubulin as substrate assessed as Ac-tubulin accumulation in cytosol after 6 hrs by immunofluorescence assay
[6] = molecular target: T2, Protein deacetylase HDAC6 (Homo sapiens) (UniProt Q9UBN7); experiment: Inhibition of HDAC6 in human HeLa cells using acetyl tubulin as substrate assessed as Ac-Lys accumulation in nuclear histones at 20 uM after 24 hrs by immunofluorescence assay relative to control
T2 sequence (whole entry): T1 sequence (Q9UBN7 whole entry)

IC50 [2] [nM] | Ratio IC50 [3] | solubility kinetic [4] [µM] | IC50 [5] [nM] | inhibition [6] [%] | Compound | Ratio IC50 [1]
120 | 40 | > 200 | 2000 | < 20 | O=C(NO)c1ccc2c(c1)CCN(C(=O)C1CCCCCC1)CC2 | 340
24 | – | > 200 | 18 | < 20 | Cn1cccc1C(=O)N1CCc2sc(C(=O)NO)cc2C1 | 30
120 | 40 | > 200 | 580 | < 20 | CC(C)(C)C(=O)N1CCc2ccc(C(=O)NO)cc2CC1 | 340
36 | 40 | > 200 | 162 | < 20 | O=C(NO)c1cc2c(s1)CCN(C(=O)C1CCCCC1)C2 | 47
120 | 40 | > 200 | 3090 | < 20 | O=C(NO)c1ccc2c(c1)CCCN(C(=O)c1ccc(-c3ccccc3)cc1)C2 | 60
19 | 40 | > 200 | – | – | Cn1cccc1C(=O)NCc1ccc(C(=O)NO)s1 | 202
60 | – | 25 (≈ 10 µg/mL) | 1300 | < 20 | O=C(NO)c1ccc2c(c1)CCN(S(=O)(=O)c1ccc(C(F)(F)F)cc1)C2 | 610
28 | – | > 200 | 5 | < 20 | Cn1cccc1C(=O)N1CCc2cc(C(=O)NO)sc2C1 | 14
76 | 40 | > 200 | – | – | O=C(NO)c1ccc(CNC(=O)C2CCCCC2)cc1 | 84
47 | 40 | > 200 | 177 | < 20 | CC(C)(C)C(=O)N1CCc2sc(C(=O)NO)cc2C1 | 64
79 | 40 | > 200 | – | – | CC(C)(C)C(=O)NCc1ccc(C(=O)NO)cc1 | 200
50 | – | > 200 | 540 | < 20 | O=C(NO)c1ccc2c(c1)CCN(C(=O)C1CCCCC1)C2 | 730
340 | 40 | > 200 | 2900 | < 20 | O=C(NO)c1ccc2c(c1)CCCN(C(=O)C1CCCCCC1)C2 | > 200
52 | 40 | > 200 | – | – | Cn1cccc1C(=O)NCc1ncc(C(=O)NO)s1 | 123
20 | – | > 200 | 50 | < 20 | O=C(NO)c1cc2c(s1)CN(C(=O)C1CCCCC1)CC2 | 50
35 | 40 | > 200 | 158 | < 20 | CC(C)(C)C(=O)N1CCc2cc(C(=O)NO)sc2C1 | 71
490 | 40 | > 200 | 3680 | < 20 | CC(C)(C)C(=O)N1CCCc2cc(C(=O)NO)ccc2C1 | > 200
54 | – | > 200 | 340 | < 20 | O=C(NO)c1ccc2c(c1)CCN(C(=O)C1CCCCCC1)C2 | 650
59 | 40 | > 200 | 2600 | < 20 | O=C(NO)c1ccc2c(c1)CCN(C(=O)c1ccc(-c3ccccc3)cc1)CC2 | 340
12000 | – | > 200 | – | – | Cn1cccc1C(=O)NCc1cnc(C(=O)NO)s1 | 8
130 | 40 | > 200 | 1510 | < 20 | Cn1cccc1C(=O)N1CCc2ccc(C(=O)NO)cc2CC1 | 480
